# According to ChEMBL document CHEMBL1137329, “In silico-guided target identification of a scaffold-focused library: 1,3,5-triazepan-2,6-diones as novel phospholipase A2 inhibitors” (J Med Chem, 2006):
# pIC50, pKi: −log10 of the molar value. Active and inactive are the calls of the source. The calls are words filed in the database; no cut-off is given here.
# Assays:
# [1] = target: T1, Phospholipase A2 group V (Homo sapiens) (UniProt P39877); assay: Inhibition of human group 5 sPLA2 at 30 uM
# T1 sequence (whole entry): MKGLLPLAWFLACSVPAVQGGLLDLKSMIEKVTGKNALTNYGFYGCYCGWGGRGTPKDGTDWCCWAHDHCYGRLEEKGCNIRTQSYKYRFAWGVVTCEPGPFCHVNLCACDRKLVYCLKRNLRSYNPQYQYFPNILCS
# How it was run: (§1)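 Recombinant human sPLA2 expressed in E. coli, at 40 pM for group V or 20 pM for group X, preincubated with inhibitor 10 min (15 min in legends). Buffer is 100 mM Tris pH 8.0, 10 mM CaCl2, 0.1% BSA. Substrate is E. coli membranes carrying 100,000 dpm 3H-oleate phospholipids, 15 min at room temperature. Reaction stopped with EDTA/fatty-acid-free BSA and centrifuged; supernatant radioactivity counted. Single 30 µM or concentration series for IC50; at least three experiments.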
# [2] = target: T2, Sulfotransferase 1E1 (Homo sapiens, UniProt P49888); assay: Inhibition of human estrogen sulfotransferase
# T2 sequence (P49888 whole entry): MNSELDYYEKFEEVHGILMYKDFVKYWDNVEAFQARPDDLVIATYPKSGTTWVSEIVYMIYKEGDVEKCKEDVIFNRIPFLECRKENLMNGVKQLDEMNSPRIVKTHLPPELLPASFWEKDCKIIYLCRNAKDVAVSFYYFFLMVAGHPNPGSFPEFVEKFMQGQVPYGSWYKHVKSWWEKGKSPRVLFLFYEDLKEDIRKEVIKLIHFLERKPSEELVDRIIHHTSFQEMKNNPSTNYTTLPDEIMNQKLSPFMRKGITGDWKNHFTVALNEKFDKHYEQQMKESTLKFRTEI
# [3] = target: T3, Thymidine kinase (Human alphaherpesvirus 1) (UniProt Q9QNF7); assay: Inhibition of Herpes simplex virus type 1 thymidine kinase
# T3 sequence (whole entry): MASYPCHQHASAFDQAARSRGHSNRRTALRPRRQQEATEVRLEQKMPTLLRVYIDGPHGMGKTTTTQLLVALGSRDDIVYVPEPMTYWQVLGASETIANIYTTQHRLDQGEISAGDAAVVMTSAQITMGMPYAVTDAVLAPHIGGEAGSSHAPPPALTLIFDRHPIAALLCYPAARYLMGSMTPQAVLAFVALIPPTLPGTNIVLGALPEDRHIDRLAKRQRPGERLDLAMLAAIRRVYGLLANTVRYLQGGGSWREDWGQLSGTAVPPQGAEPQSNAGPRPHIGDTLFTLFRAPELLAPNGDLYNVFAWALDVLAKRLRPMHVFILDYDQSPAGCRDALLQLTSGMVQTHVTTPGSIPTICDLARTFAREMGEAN
# [4] = species: Homo sapiens; assay: Inhibition of methionine aminopeptidase
# [5] = target: T4, Purine nucleoside phosphorylase (Homo sapiens) (UniProt P00491); assay: Inhibition of human purine nucleoside phosphorylase
# T4 sequence (whole entry): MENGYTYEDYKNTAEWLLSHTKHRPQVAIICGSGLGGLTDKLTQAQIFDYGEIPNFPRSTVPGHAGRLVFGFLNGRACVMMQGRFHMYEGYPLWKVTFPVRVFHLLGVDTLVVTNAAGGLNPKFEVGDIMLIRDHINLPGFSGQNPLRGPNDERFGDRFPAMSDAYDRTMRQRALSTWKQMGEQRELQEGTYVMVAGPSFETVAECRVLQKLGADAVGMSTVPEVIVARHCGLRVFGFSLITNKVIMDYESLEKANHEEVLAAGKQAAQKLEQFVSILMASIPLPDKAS
# [6] = target: T5, Group 3 secretory phospholipase A2 (Homo sapiens) (UniProt Q9NZ20); assay: Inhibition of human group 3 sPLA2 at 10 uM
# T5 sequence (whole entry): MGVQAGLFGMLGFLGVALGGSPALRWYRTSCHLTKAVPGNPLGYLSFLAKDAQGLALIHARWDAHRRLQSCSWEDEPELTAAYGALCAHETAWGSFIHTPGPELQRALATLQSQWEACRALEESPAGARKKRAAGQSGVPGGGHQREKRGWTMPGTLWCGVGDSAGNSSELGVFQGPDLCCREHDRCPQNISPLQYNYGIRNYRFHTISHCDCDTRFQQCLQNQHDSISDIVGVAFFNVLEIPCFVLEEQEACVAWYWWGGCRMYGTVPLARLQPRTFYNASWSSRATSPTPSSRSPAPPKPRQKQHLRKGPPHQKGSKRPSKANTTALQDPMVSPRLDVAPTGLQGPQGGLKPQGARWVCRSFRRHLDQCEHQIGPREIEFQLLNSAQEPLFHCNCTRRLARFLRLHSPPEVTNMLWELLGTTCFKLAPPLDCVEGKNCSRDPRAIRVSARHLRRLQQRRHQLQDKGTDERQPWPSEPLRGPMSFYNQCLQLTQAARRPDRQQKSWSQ
# How it was run: (§2)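 Human group III sPLA2 catalytic domain made in Drosophila S2 cells. Inhibitor at 10 or 100 µM preincubated 10 min with enzyme in Tris pH 8.0 buffer with 10 mM CaCl2 and 0.1% BSA. Then 15 min room-temperature hydrolysis of 3H-oleate-labelled E. coli membranes. Stopped with EDTA and fatty-acid-free BSA; supernatant counts after centrifugation.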
# [7] = target: T5, Group 3 secretory phospholipase A2 (Homo sapiens); assay: Inhibition of human group 3 sPLA2 at 100 uM; how it was run: as §2
# [8] = target: T6, Group 10 secretory phospholipase A2 (Homo sapiens) (UniProt O15496); assay: Inhibition of human group 10 sPLA2 at 30 uM; how it was run: as §1
# T6 sequence (whole entry): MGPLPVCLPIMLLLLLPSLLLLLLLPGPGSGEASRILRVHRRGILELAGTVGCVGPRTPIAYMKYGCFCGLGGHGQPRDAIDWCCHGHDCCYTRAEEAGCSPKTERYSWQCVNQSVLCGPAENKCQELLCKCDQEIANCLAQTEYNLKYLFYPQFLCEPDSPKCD
# [9] = target: T7, Phospholipase A2 group V (Homo sapiens, UniProt P39877); assay: Inhibition of human group 5 sPLA2; how it was run: as §1
# T7 sequence (P39877 whole entry): T1 sequence (whole entry)
# [10] = target: T8, Group 10 secretory phospholipase A2 (Homo sapiens, UniProt O15496); assay: Inhibition of human group 10 sPLA2; how it was run: as §1
# T8 sequence (O15496 whole entry): T6 sequence (whole entry)
# [11] = target: T9, Purine nucleoside phosphorylase (Toxoplasma gondii, UniProt Q2HXR2); assay: Inhibition of Toxoplasma gondii purine nucleoside phosphorylase
# T9 sequence (Q2HXR2 whole entry): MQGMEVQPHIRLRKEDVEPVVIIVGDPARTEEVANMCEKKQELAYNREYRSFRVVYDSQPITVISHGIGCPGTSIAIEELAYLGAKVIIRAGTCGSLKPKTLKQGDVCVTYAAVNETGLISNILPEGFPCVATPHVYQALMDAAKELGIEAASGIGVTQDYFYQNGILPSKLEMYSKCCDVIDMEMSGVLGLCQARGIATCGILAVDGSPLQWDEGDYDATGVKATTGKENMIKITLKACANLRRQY
# [12] = target: Phospholipase A2 (Homo sapiens) (UniProt P04054); assay: Inhibition of human group 1B sPLA2 at 30 uM
# Sequence of Phospholipase A2 (Homo sapiens) (P04054 23-148 limits assumed): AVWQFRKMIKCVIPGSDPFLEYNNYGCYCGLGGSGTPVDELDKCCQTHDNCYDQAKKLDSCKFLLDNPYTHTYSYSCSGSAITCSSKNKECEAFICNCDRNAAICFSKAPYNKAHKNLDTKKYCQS
# How it was run: (§3)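 Recombinant human group IB or IIA sPLA2 from E. coli, enzyme level set for linear hydrolysis. Preincubated 10 min with inhibitor at 30 µM in 100 mM Tris pH 8.0, 10 mM CaCl2, 0.1% BSA. 3H-oleate-labelled E. coli membrane substrate added for 15 min at room temperature. Stopped with EDTA/BSA, centrifuged at 14000g, released radioactivity counted; expressed as percent inhibition.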
# [13] = target: T10, Phospholipase A2, membrane associated (Homo sapiens) (UniProt P14555); assay: Inhibition of human group 2A sPLA2 at 30 uM; how it was run: as §3
# T10 sequence (whole entry): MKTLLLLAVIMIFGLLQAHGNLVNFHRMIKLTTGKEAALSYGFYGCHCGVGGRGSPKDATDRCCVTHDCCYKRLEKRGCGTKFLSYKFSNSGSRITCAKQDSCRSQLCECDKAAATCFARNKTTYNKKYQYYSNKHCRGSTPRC
SMILES,inhibition [1],Activity [2],Activity [3],Activity [4],Activity [5],Activity [6],Activity [7],further results
CC(C)(C)OC(=O)CN1C(=O)N[C@@H](Cc2ccccc2)C(=O)N2CCC[C@@H]12,> 70%,–,–,–,–,–,–,–
O=C1[C@@H]2Cc3ccccc3CN2C(=O)N[C@@H]2CCCN12,–,Not Active,inactive,inactive,inactive,inactive,inactive,–
CC(C)[C@@H]1NC(=O)N(CC(=O)OC(C)(C)C)CN(C)C1=O,> 70%,–,–,–,–,–,–,inhibition [8]: > 70%; pIC50 [9]: 4.92; pIC50 [10]: 4.96
CC(C)[C@@H]1NC(=O)N(Cc2ccccc2)CN(C)C1=O,> 70%,–,–,–,–,–,–,inhibition [8]: > 70%
CN1CN(CC(=O)OC(C)(C)C)C(=O)N(CC(=O)OC(C)(C)C)[C@@H](Cc2ccccc2)C1=O,> 70%,–,–,–,–,–,–,pIC50 [9]: 4.96; pIC50 [10]: 4.96
C[C@@H]1NC(=O)NC2Cc3ccccc3CN2C1=O (stereo partly drawn),–,Not Active,inactive,inactive,inactive,inactive,inactive,–
CN1CN(C/C=C/C(=O)O)C(=O)N[C@@H](Cc2ccccc2)C1=O,> 70%,–,–,–,–,–,–,inhibition [8]: > 70%; pIC50 [9]: 4.92; pIC50 [10]: 5.00
COC(=O)CN1CN(C)C(=O)[C@H](Cc2ccccc2)NC1=O,> 70%,–,–,–,–,–,–,–
CC(C)(C)OC(=O)CN1C(=O)N(CC(=O)OC(C)(C)C)[C@@H](Cc2ccccc2)C(=O)N2CCC[C@H]21,–,–,–,–,–,–,–,inhibition [8]: > 70%
CC(C)C[C@@H]1NC(=O)NCN(C)C1=O,–,Not Active,inactive,inactive,inactive,inactive,inactive,–
CN1CN(CC(=O)OC(C)(C)C)C(=O)N[C@@H](Cc2ccc3ccccc3c2)C1=O,> 70%,–,–,–,–,–,–,–
CN1CN(CC(=O)OC(C)(C)C)C(=O)N[C@@H](Cc2ccccc2)C1=O,> 70%,–,–,–,–,–,–,–
CN1CN(C/C=C/C(=O)OC(C)(C)C)C(=O)N[C@@H](Cc2ccccc2)C1=O,–,–,–,–,–,–,–,inhibition [8]: > 70%
CN1CN(CCCC(=O)O)C(=O)N[C@@H](Cc2ccccc2)C1=O,> 70%,–,–,–,–,–,–,inhibition [8]: > 70%
O=C1N[C@@H](Cc2ccccc2)C(=O)N2C[C@H](O)C[C@H]2N1,–,Not Active,inactive,inactive,inactive,inactive,inactive,–
CN1C(=O)[C@H](Cc2ccccc2)NC(=O)N[C@@H]1Cc1ccccc1,> 70%,–,–,–,–,–,–,pIC50 [9]: 4.96; pIC50 [10]: 4.89
CN1CN(CCCC(N)=O)C(=O)N[C@@H](Cc2ccccc2)C1=O,> 70%,–,–,–,–,–,–,–
CC(C)(C)OC(=O)CN1C(=O)N[C@@H](Cc2ccc3ccccc3c2)C(=O)N2CCC[C@@H]12,> 70%,–,–,–,–,–,–,–
CN1CNC(=O)N[C@@H](Cc2ccccc2)C1=O,–,Not Active,inactive,inactive,inactive,inactive,inactive,–
CN1CNC(=O)N[C@@H](CN)C1=O,–,Not Active,inactive,inactive,inactive,inactive,inactive,–
CN1CN(CC(=O)O)C(=O)N(CC(=O)O)[C@@H](Cc2ccccc2)C1=O,> 70%,–,–,–,–,–,–,–
O=C1N[C@@H](Cc2ccccc2)C(=O)N2C[C@H](OCc3ccccc3)C[C@H]2N1,–,Not Active,inactive,inactive,inactive,inactive,inactive,pKi [11]: 5.10
CN1CN(CC(=O)O)C(=O)N[C@@H](Cc2ccccc2)C1=O,–,Not Active,inactive,inactive,inactive,inactive,inactive,Activity [12]: inactive; inhibition [13]: 25%
